Data: BindingDB's records for doi:10.1021/jm9704199 (Dupont Pharmaceuticals, 1998)

Target: Human immunodeficiency virus type 1 protease (Human immunodeficiency virus 1, UniProt Q72874)
Assay: Inhibition of HIV protease, measured by assaying the cleavage of a fluorescent peptide substrate using HPLC
In short: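 HIV-1 protease activity followed as cleavage of a fluorescent peptide substrate, with products resolved and quantified by HPLC; Ki values reported.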

| Ki [nM] | Structure (SMILES) |
| --- | --- |
| 0.031 | CCCC(N=O)c1cccc(CN2C(=O)N(Cc3cccc(C(CCC)N=O)c3)[C@H](Cc3ccccc3)[C@H](O)[C@@H](O)[C@H]2Cc2ccccc2)c1 (some centres not stated) |
| 0.031 | CCC(N=O)c1cccc(CN2C(=O)N(Cc3cccc(C(CC)N=O)c3)[C@H](Cc3ccccc3)[C@H](O)[C@@H](O)[C@H]2Cc2ccccc2)c1 (stereo partly drawn) [(4R,5S,6S,7R)-4,7-dibenzyl-5,6-dihydroxy-1,3-bis({3-[1-(hydroxyimino)propyl]phenyl}methyl)-1,3-diazepan-2-one] |
